Published values gathered from unrelated publications.
ABL1 Q252H non-phosphorylated: Tyrosine-protein kinase ABL1, non-phosphorylated (ABL1, Homo sapiens, UniProt P00519, Q252H)
ABL1 Y253F phosphorylated: Tyrosine-protein kinase ABL1, phosphorylated (ABL1, Homo sapiens, UniProt P00519, Y253F)
ABL1 E255K: Tyrosine-protein kinase ABL1 (ABL1, Homo sapiens, UniProt P00519, E255K)
ABL1 Q252H: Tyrosine-protein kinase ABL1 (ABL1, Homo sapiens, UniProt P00519, Q252H)
ABL1 non-phosphorylated: Tyrosine-protein kinase ABL1, non-phosphorylated (ABL1, Homo sapiens, UniProt P00519)
ABL1 F317I non-phosphorylated: Tyrosine-protein kinase ABL1, non-phosphorylated (ABL1, Homo sapiens, UniProt P00519, F317I)
ABL1 M351T: Tyrosine-protein kinase ABL1 (ABL1, Homo sapiens, UniProt P00519, M351T)
ABL1 F317L phosphorylated: Tyrosine-protein kinase ABL1, phosphorylated (ABL1, Homo sapiens, UniProt P00519, F317L)
ABL1 T315I phosphorylated: Tyrosine-protein kinase ABL1, phosphorylated (ABL1, Homo sapiens, UniProt P00519, T315I)
ABL1 E255K phosphorylated: Tyrosine-protein kinase ABL1, phosphorylated (ABL1, Homo sapiens, UniProt P00519, E255K)
ABL1 phosphorylated: Tyrosine-protein kinase ABL1, phosphorylated (ABL1, Homo sapiens, UniProt P00519)

CC1CCCN1c1nccc(-c2cnn3ncccc23)n1 (stereo not shown) — remaining binding (Tyrosine-protein kinase ABL1 (ABL1, Homo sapiens, UniProt P00519, H396P); binding; 1 µM): 80%
Nc1c(C(=O)NCc2ccc(C(=O)NCCCC3CCCCC3)cc2)cnn1-c1ccccc1 — remaining binding (Tyrosine-protein kinase ABL1, phosphorylated (ABL1, Homo sapiens, UniProt P00519, Q252H); cell-free assay, competition with immobilised ligand; 0.1 µM): 98%
C[C@@H](c1ccc(-n2cnc3c(N)ncnc32)cc1)N1CCc2nn(C)c(Cc3ccccc3)c2C1=O — remaining binding (ABL1 Q252H non-phosphorylated; binding, competition with immobilised ligand; 0.1 µM): 26%
O=C(c1ccc(Nc2ncc(Cl)c(-c3cc4ccccc4s3)n2)cc1)N1CCC(N2CCCC2)CC1 — remaining binding (ABL1 Y253F phosphorylated; binding, competition with immobilised ligand; 1 µM): 8%
CN1CCN(c2ccc(Nc3nccc(-c4ccccc4)n3)cc2C(F)(F)F)CC1 — remaining binding (ABL1 E255K; binding; 10 µM): 22%
F[C@@H]1CCN(c2nccc(-c3cnn4ncccc34)n2)C1 — remaining binding (ABL1 Q252H; binding; 1 µM): 93%
COc1ncc2cc3ccccc3nc2c1C#N — remaining binding (ABL1 Y253F phosphorylated; cell-free assay, competition with immobilised ligand; 5 µM): 92%
COc1cc(-c2cn(C3CCc4ccccc4N(CC(F)(F)F)C3=O)nn2)ccc1-n1ccc(C)n1 (stereo not shown) — remaining binding (ABL1 Y253F phosphorylated; cell-free assay, competition with immobilised ligand; 1 µM): 87%
O=C(NCCCN1CCOCC1)c1ccc(Nc2ncc(Cl)c(-c3ccc(Cl)s3)n2)cc1 — remaining binding (ABL1 non-phosphorylated; binding, competition with immobilised ligand; 1 µM): 26%
Cn1cc(Cl)c2c(Oc3c(F)cc(Nc4cc(Cl)nc(N)n4)cc3F)ccnc21 — remaining binding (ABL1 F317I non-phosphorylated; binding, competition with immobilised ligand; 0.1 µM): 93%
CN1CCN(c2ccc(Nc3nccc(-c4cccc([N+](=O)[O-])c4)n3)cc2C(F)(F)F)CC1 — remaining binding (ABL1 E255K; binding; 10 µM): 5.8%
N[C@@H]1CCN(c2nccc(-c3cnn4ncccc34)n2)C1 — remaining binding (ABL1 M351T; binding; 1 µM): 100%
CCCCN(CCCC)C(=O)CN1C[C@@H](c2cc(OC)c3c(c2)OCO3)[C@H](C(=O)O)[C@H]1CC(C)(C)CCC — remaining binding (ABL1 F317L phosphorylated; cell-free assay, competition with immobilised ligand; 1 µM): 93.5%
C=CC(=O)N1CCC(C(=O)NCC(=O)N2CCN(c3nc(-c4cnc(N)nc4C(F)F)nc(N4CCOCC4)n3)CC2)CC1 — remaining binding (ABL1 non-phosphorylated; binding, competition with immobilised ligand; 1 µM): 80%
Cc1cnc(Nc2ccc(C(=O)N3CCC(N4CCCC4)CC3)cc2)nc1-c1cc2ccccc2s1 — remaining binding (ABL1 F317I non-phosphorylated; binding, competition with immobilised ligand; 1 µM): 100%
COc1cnc(Nc2cccc(S(N)(=O)=O)c2)nc1N1CCN(c2ccccc2)CC1 — remaining binding (Tyrosine-protein kinase ABL1, non-phosphorylated (ABL1, Homo sapiens, UniProt P00519, T315I); binding, competition with immobilised ligand; 1 µM): 89%
C[C@@H]1CCN(c2nccc(-c3cnn4ncccc34)n2)C1 — remaining binding (ABL1 M351T; binding; 1 µM): 100%
COc1cnc(Nc2cccc(S(N)(=O)=O)c2)nc1N1CCN(c2ccccc2)C(=O)C1 — remaining binding (ABL1 F317L phosphorylated; binding, competition with immobilised ligand; 1 µM): 97%
N#Cc1ccc(Nc2ccc3[nH]c(=O)[nH]c3c2)c(Cl)c1 — remaining binding (ABL1 T315I phosphorylated; cell-free assay, competition with immobilised ligand; 1 µM): 93%
O=C(c1ccc(Nc2ncc(Cl)c(-c3ccc(Cl)s3)n2)cc1)N1CCC(N2CCCC2)CC1 — remaining binding (ABL1 E255K phosphorylated; binding, competition with immobilised ligand; 1 µM): 4.3%
CNC(=O)[C@@H]1CC[C@@H](n2c(-c3ccc4cnccc4c3)nc3ccc(C(=O)NCc4cccc(C(N)=O)c4)cc32)C1 — remaining binding (ABL1 Y253F phosphorylated; binding, competition with immobilised ligand; 1 µM): 100%
CN(c1nccc(-c2cnn3ncccc23)n1)C1CC1 — remaining binding (ABL1 Q252H; binding; 1 µM): 100%
N#Cc1ccccc1CSc1nnc2c(n1)[nH]c1ccccc12 — remaining binding (ABL1 T315I phosphorylated; binding, competition with immobilised ligand; 10 µM): 92%
CCS(=O)(=O)c1cc2cc(C[C@](O)(CC(C)(C)c3ccc(F)cc3C(N)=O)C(F)(F)F)[nH]c2cn1 — remaining binding (ABL1 non-phosphorylated; cell-free assay, competition with immobilised ligand; 1 µM): 100%
c1cnn2ncc(-c3ccnc(N4CCC45COC5)n3)c2c1 — remaining binding (ABL1 Q252H; binding; 1 µM): 69%
Nc1ncc2c(n1)-c1c([nH]c3ccc(C#CC4CC4)cc13)CCCC2 — remaining binding (ABL1 phosphorylated; binding, competition with immobilised ligand; 1 µM): 100%
CCN1CCN(Cc2ccc(C(=O)Nc3ccc(C)c(Oc4ccc5c(c4)CC(=O)N5)c3)cc2C(F)(F)F)CC1 — remaining binding (ABL1 E255K phosphorylated; binding, competition with immobilised ligand; 1 µM): 74%
CCc1ccccc1C(=O)Nc1n[nH]c2c(C)c(F)c(C3C(C#N)=C(C)N(C)C(C)=C3C#N)cc12 — remaining binding (ABL1 Q252H non-phosphorylated; cell-free assay, competition with immobilised ligand; 1 µM): 82%
O=C(NCCCN1CCOCC1)c1ccc(Nc2nccc(-c3cc4ccccc4s3)n2)cc1 — remaining binding (Tyrosine-protein kinase ABL1, non-phosphorylated (ABL1, Homo sapiens, UniProt P00519, F317L); binding, competition with immobilised ligand; 1 µM): 90%
O=C(Nc1c[nH]nc1C(=O)NC1CCNCC1)c1cc(F)cc(F)c1 — remaining binding (ABL1 F317I non-phosphorylated; binding, competition with immobilised ligand; 1 µM): 100%
COC(=O)Nc1nc2ccc(C(=O)c3ccccc3)cc2[nH]1 — remaining binding (ABL1 non-phosphorylated; cell-free assay, competition with immobilised ligand; 10 µM): 2%
O=C(NCC1CCOCC1)c1n[nH]cc1NC(=O)c1c(F)cccc1F — remaining binding (ABL1 F317I non-phosphorylated; binding, competition with immobilised ligand; 1 µM): 86%
c1cncc(-c2cccc(Nc3nccc(NC4CCCCC4)n3)c2)c1 — remaining binding (ABL1 phosphorylated; binding, competition with immobilised ligand; 10 µM): 32%
CN(CCCC(F)(F)F)c1nccc(-c2cnn3ncccc23)n1 — remaining binding (Tyrosine-protein kinase ABL1 (ABL1, Homo sapiens, UniProt P00519, Y253F); binding; 1 µM): 89%
O=C(NCc1ncc(C(F)(F)F)cc1Cl)c1ccc2c(c1)C1(CCS(=O)(=O)CC1)[C@H](C1CC1)N2S(=O)(=O)c1ccc(F)cc1 — remaining binding (ABL1 phosphorylated; cell-free assay, competition with immobilised ligand; 1 µM): 71%
CN(C)c1nccc(-c2cnc3ncccn23)n1 — remaining binding (ABL1 M351T; binding; 1 µM): 78%
O=C(c1ccc(Nc2nccc(-c3cc4ccccc4s3)n2)cc1)N1CCC(N2CCCC2)CC1 — remaining binding (ABL1 F317I non-phosphorylated; binding, competition with immobilised ligand; 1 µM): 92%
